Screening data deposited in PubChem by The Scripps Research Institute Molecular Screening Center.
Hits are enriched below; roughly 0.29% of the tested compounds scored in any of these assays.
PKA-R2B activ = activators of human PKA-R2B complex; P22694+P31323; PKA-R2B holoenzyme dissociation, Cy5-IP20 fluorescence polarization; R2B truncated from residue 108, S112A mutant; 0% DMSO only, 100% 113 µM cGMP; activation, % at 11.4 µM; 0.079% of 340,000 active;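 active = activation above a cutoff set at the mean over all compounds plus 3 SD, cut at about 18% in these data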;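 also: higher means more holoenzyme dissociation and a rise in polarization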
PKA-R1A activ = activates the PKA-R1A holoenzyme complex; AID 504707; 0.083% of 340,000 active; PKA-R1A dissociation, Cy5-IP20 fluorescence polarization; scaled: DMSO 0%, 113 µM cGMP 100%; activation, % at 11.4 µM; P00514+P68181;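 active = percent activation above the mean of all tested compounds plus 3 SD, cut at about 19% in these data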;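 also: higher means more PKAc released from R1A so a rise in polarization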
procasp7 counter = counter-screen: procaspase-7 (human) activation. P55210. recombinant procaspase-7, Ac-DEVD-pNA absorbance 405 nm; D23A/D198A/D206A triple mutant, cannot self-cleave; scale: DMSO 0, 5 µM enzyme 100. activation, % at 8.5 µM. 0.093% of 330,000 active. AID 463210;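 active = percent activation above the screen-wide mean plus 3 SD, cut at about 25% in these data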
Target sequence (P55210 whole entry D23A/D198A/D206A): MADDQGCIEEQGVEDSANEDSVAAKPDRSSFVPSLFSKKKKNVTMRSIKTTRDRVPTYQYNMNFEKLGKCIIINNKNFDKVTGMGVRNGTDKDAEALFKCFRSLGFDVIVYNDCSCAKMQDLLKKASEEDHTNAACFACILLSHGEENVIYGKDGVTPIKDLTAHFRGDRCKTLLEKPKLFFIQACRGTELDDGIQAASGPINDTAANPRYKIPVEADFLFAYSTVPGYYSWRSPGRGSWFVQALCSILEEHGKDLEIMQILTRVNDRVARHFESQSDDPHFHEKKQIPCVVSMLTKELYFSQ
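buffer or medium = Zinc-free HEPES/NaCl buffer, pH 7.4 | material = Procaspase-7 triple mutant (PC-7 D3A) | input = 2 µM procaspase-7 mutant as dispensed | signal = Epi-absorbance of released pNA at 405 nm, two timepoints | timing = 1 h preincubation, 2 h reaction | replicates = singlicate compound testing | evaluation = % activation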
proCasp3 act = procaspase-3 (human) activation; P42574; recombinant procaspase-3 D3A, Ac-DEVD-pNA absorbance 405 nm; activation, % at 8.5 µM; 0.11% of 330,000 active; AID 463141;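 active = activation above the mean of all tested compounds plus 3 SD, cut at about 21% in these data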;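 also: 0% = DMSO alone and 100% = DMSO wells spiked with extra 5 µM PC-3 D3A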
Target sequence (P42574 whole entry D9A/D28A/D175A): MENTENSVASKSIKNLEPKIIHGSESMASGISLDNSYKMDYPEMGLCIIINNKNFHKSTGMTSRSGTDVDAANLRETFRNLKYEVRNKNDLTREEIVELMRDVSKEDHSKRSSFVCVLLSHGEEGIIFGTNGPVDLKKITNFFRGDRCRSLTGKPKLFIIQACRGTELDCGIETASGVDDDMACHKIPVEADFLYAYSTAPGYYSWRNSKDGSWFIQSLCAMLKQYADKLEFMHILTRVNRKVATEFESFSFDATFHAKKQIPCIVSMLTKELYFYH
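Test system: Procaspase-3 D3A mutant; medium: Zinc-free HEPES/NaCl buffer with 0.01% Triton X-100 at pH 7.4; reagent: DEVD-pNA substrate; doses: one concentration, 8.5 µM nominal, 0.8% DMSO; times: 1 h preincubation plus 2 h reaction at 25 °C; signal: Epi-absorbance at 405 nm of released p-nitroaniline, 0 and 120 min; replicates: singlicate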
An asterisk follows results filed as active; · = no result given.

SMILES | PKA-R2B activ | PKA-R1A activ | procasp7 counter | proCasp3 act
Cc1ccc(C)c(OCC(=O)Nc2cc(C)on2)c1 | -7 | 3 | 10 | 4
O=C1C=C(O)CC(c2ccco2)C1 (stereo not given) | 4 | -7 | -6 | 0
Clc1ccc(OCCOCCN2CCCCC2)c(Br)c1 | 7 | 19* | -5 | -8
Cc1ccc(S(=O)Cc2ccc(C(=O)N3CCN(C(=O)c4ccco4)CC3)o2)cc1 (stereo not given) | -1 | -5 | -3 | 11
CCOC(=O)N1CCN(C(=O)c2cc(COc3ccc(F)cc3F)on2)CC1 | 1 | -1 | -4 | 4
CCOC(=O)C1=C(C)NC(C)=C(C(=O)OCC)C1c1ccccc1/C=C/C(=O)OC(C)(C)C | · | · | 30* | 18
O=C(Nc1cccc2[nH]ncc12)c1ccc(F)cc1 | -3 | 19* | -3 | 6
Sc1ccccc1N=Cc1cccs1 | -3 | 5 | · | ·
Cc1ccc(S(=O)(=O)N2CCC(C(=O)Nc3ccccc3N3CCCC3)CC2)cc1 | -2 | 11 | -3 | 2
CC1Cc2ccccc2N1C(=O)CSc1nc2c(c(=O)n(C)c(=O)n2C)n1Cc1ccc(F)cc1 (stereo not given) | -4 | -3 | 3 | 2
O=C(NCCN1CCOCC1)c1cc(-c2ccc(Cl)cc2Cl)on1 | -4 | -6 | 0 | 1
CS(=O)(=O)Cc1ccc(C(=O)NC2CCN(Cc3ccccc3)C2)cc1 (stereo not given) | 8 | -1 | -1 | 3
Clc1ccc(CN2C3=NCCCN3c3ccccc32)cc1Cl | 9 | 7 | 18 | -3
COc1ccc(NS(=O)(=O)c2ccc3c(c2)CCC(=O)N3)c(OC)c1 | -1 | 8 | -15 | -12
O=C1COc2ccc(S(=O)(=O)CCC(=O)N3CCN(c4ccccc4)CC3)cc2N1 | 13 | -9 | 12 | 10
COC(=O)c1ccccc1NC(=O)CCS(=O)(=O)c1ccc(Br)s1 | -10 | 0 | 6 | 3
C=CCNc1sc(C(=O)c2ccc(C)cc2)c(N)c1C#N | -16 | 0 | -6 | -113
O=C(O)c1ccc(CSc2nnc(-c3ccccc3)n2-c2ccccc2)cc1 | -10 | -10 | 2 | 4
Cc1ccc(S(=O)(=O)NC2CCCC2)cc1C(N)=O | -9 | -1 | -2 | 4
Cn1c(=NC(=O)CS(=O)(=O)c2ccccc2)sc2ccccc21 | 0 | 9 | 2 | 4
CCc1nnc(NC(=O)c2c(-c3ccccc3)noc2C)s1 | 4 | -5 | -11 | 2
O=c1c2ccccc2sn1-c1ccccc1F | -6 | -2 | · | ·
C#CCOCCOCCOCCNc1nc(N2CCN(C(=O)CCCCCCCCCCNC(=O)Cn3cc(CCCCCN)nn3)CC2)nc(N2CCN(C(=O)CCCCCCCCCCNC(=O)[C@H]([C@@H](C)CC)n3cc(CCCCN=C(N)N)nn3)CC2)n1 | 21* | 2 | 0 | -3
C[C@]1(C(=O)O)C=C[C@@H](Cc2ccccc2)N1C(=O)c1ccccc1 | -5 | -5 | 0 | 6
CCN1C(=O)CC(N2CCN(C(c3ccccc3)c3ccccc3)CC2)C1=O (stereo not given) | 4 | 5 | 2 | 6
SMILES | PKA-R2B activ | PKA-R1A activ | procasp7 counter | proCasp3 act
CC(C)NC(=O)c1ccccc1-c1nc(-c2ccccc2Cl)no1 | -4 | -4 | -3 | 0
O=c1oc2ccccc2cc1-c1nc2ccccc2o1 | 3 | 9 | 2 | 1
N/C(=N\OC(=O)c1cc([N+](=O)[O-])ccc1Cl)c1ccccn1 | -1 | -1 | 10 | 2
CN(C)C(=O)C(CCN1CCC(O)(c2ccc(Cl)cc2)CC1)(c1ccccc1)c1ccccc1 | 7 | -3 | 1 | 4
O=C(OC1CCOC1=O)c1cc(-c2ccccc2)nc2ccccc12 (stereo not given) | 4 | -1 | 0 | 4
c1ccc(CSc2nnc3ccc(-c4ccncc4)nn23)cc1 | -1 | 3 | -1 | -1
O=C(NCCc1ccc(Cl)cc1)c1ccc(NC2=NC3CS(=O)(=O)CC3S2)cc1 (stereo not given) | -5 | -6 | -7 | 4
Cc1cccc(Nc2c([N+](=O)[O-])ccc3nonc23)c1C | -9 | -8 | · | ·
O=C(N/N=C/c1ccc(O)cc1O)c1ccc(NC(=O)C2CCCCC2)cc1 | -12 | 0 | 9 | 48*
C#CCOCCOCCOCCNc1nc(N2CCN(C(=O)CCCCCCCCCCNC(=O)[C@H]([C@@H](C)CC)n3cc(CCCCCN)nn3)CC2)nc(N2CCN(C(=O)CCCCCCCCCCNC(=O)[C@H]([C@@H](C)CC)n3cc(CCCCN=C(N)N)nn3)CC2)n1 | 7 | 0 | -3 | -4
COc1ccc(-c2cc(C(=O)OCC(=O)NC3CC3)c3ccccc3n2)cc1 | -5 | 1 | 26* | 44*
CCN(CC)C(=O)N1CCN(C(=O)N(CC)CC)CC1 | -1 | -4 | 8 | -5
COCCN1C(=O)N[C@@H](c2cccc(C(F)(F)F)c2)[C@H](C(=O)OC)[C@H]1C | -16 | -6 | -5 | -2
Cc1occc1C(=O)N/N=C/c1sc(N2CCOCC2)nc1-c1ccccc1 | -4 | -7 | 4 | -1
Cc1ccc(NC(=O)CN2CCN(C(=O)C3CCCO3)CC2)c(C)c1 (stereo not given) | 4 | 5 | 12 | 0
Cc1cc(C)c(OCCN2CCOCC2)c(Cl)c1 | -4 | 5 | 14 | -8
O=C(NCc1cccc(C(F)(F)F)c1)c1cc(Cl)cc(Cl)c1 | -9 | -3 | 36* | 1
COc1cccc(NC(=O)C2C3C=CC(C3)C2C(=O)O)c1 (stereo not given) | -7 | -8 | 6 | 3
COc1ccc(C(=O)c2sc3nc(-c4ccccc4)ccc3c2N)cc1 | -2 | 4 | -41 | -28
NS(=O)(=O)c1ccc(N2N=C(c3ccccc3)CC2c2ccc(F)cc2)cc1 (stereo not given) | -6 | -22 | 86* | 64*
O=C(Nc1ccc(C(=O)O)cc1)/C(=C\c1ccco1)NC(=O)c1ccc(Br)o1 | -3 | 11 | 2 | -5
COc1ccc(CSc2nnc(SCc3ccc([N+](=O)[O-])cc3)s2)cc1 | 13 | 19* | 2 | 1
COc1ccc(/C=C(/NC(=O)/C=C/c2ccccc2)C(=O)N2CCOCC2)cc1 | -2 | -18 | 4 | -8
COc1cc([N+](=O)[O-])ccc1NC(=O)NCc1ccccn1 | -6 | -7 | 3 | 0
Cc1nc(SCC(=O)NC2CC2)c2c(C)c(C)sc2n1 | -1 | -5 | 7 | 30*
COc1cccc(Sc2cc(N3CCOCC3)nc(-c3ccccc3)n2)c1 | -1 | 10 | -3 | 3
COc1cc(NS(=O)(=O)c2ccc(NS(=O)(=O)c3ccccc3)cc2)nc(OC)n1 | -11 | -10 | 4 | -4
CCOC(=O)C1CCN(c2cc(C)nc3cc(-c4cccc(F)c4)nn23)CC1 | -7 | -8 | 31* | 26*
Cc1c(Cc2ccccc2)c(=O)oc2cc(OCC(=O)c3ccccc3)ccc12 | 1 | 0 | 4 | -1
